Calls of active or inactive are those of the source. No cut-off for these calls is given here.
Legend:
[1] = molecular target: T1, Coagulation factor XII (Homo sapiens) (UniProt P00748); assay: (§1) The compound was measured for inhibitory activity against human coagulation factor XII
T1 sequence (whole entry): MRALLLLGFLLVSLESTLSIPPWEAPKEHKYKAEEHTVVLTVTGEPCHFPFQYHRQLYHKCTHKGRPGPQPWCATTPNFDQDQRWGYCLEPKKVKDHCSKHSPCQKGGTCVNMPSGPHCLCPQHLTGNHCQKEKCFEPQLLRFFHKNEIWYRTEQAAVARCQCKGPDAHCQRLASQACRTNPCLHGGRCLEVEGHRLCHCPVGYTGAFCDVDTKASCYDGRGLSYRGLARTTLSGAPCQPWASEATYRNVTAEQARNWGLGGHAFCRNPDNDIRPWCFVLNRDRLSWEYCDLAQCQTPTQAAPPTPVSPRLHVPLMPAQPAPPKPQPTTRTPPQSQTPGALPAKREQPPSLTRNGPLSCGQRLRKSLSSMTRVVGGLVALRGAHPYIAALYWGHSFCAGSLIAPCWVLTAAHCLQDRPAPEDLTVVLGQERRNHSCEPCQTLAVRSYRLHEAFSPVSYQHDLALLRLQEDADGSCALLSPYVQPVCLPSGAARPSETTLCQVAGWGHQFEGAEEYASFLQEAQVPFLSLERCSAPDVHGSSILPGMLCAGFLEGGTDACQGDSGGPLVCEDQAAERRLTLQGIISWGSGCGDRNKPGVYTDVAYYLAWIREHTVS
How it was run: (§2)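 Enzymes (plasma kallikrein and factor XIIa of human origin) at 0.03–2.3 μM were incubated at 25 °C with inhibitor (1.7–420 μM) in 0.1 M Hepes, 0.01 M CaCl2, pH 7.5, 8–12% Me2SO. Timed aliquots were assayed for residual activity with Z-Arg-SBzl (80–90 μM) plus 4,4'-dithiodipyridine, read at 394 nm. Pseudo-first-order kobs came from ln v0/vt vs time; kobs/[I] typically averaged from duplicate or triplicate runs.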

[2] = molecular target: T2, Serine protease 1 (Bos taurus) (UniProt P00760); assay: The compound was measured for inhibitory activity against bovine trypsin
T2 sequence (whole entry): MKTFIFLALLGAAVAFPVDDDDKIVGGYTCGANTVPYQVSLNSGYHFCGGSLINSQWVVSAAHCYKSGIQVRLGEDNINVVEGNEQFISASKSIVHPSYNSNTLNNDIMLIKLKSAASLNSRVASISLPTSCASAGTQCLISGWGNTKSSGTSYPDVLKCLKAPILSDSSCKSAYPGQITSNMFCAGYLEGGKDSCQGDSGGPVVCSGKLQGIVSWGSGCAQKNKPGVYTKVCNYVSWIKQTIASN
How it was run: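 Inactivation by incubation: enzyme (0.03–2.3 μM) with inhibitor (1.7–420 μM) added from Me2SO (8–12% final) in 0.1 M Hepes, 0.01 M CaCl2, pH 7.5, 25 °C. Aliquots withdrawn over time; residual activity read with Z-Phe-Gly-Arg-NA (100–120 μM) at 410 nm. kobs from ln v0/vt vs time; kobs/[I] typically averaged from duplicate or triplicate runs.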

[3] = molecular target: Prothrombin (Homo sapiens) (UniProt P00734); assay: The compound was measured for inhibitory activity against human thrombin
How it was run: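 Human thrombin (0.03–2.3 μM) was incubated at 25 °C with inhibitor (1.7–420 μM) in 0.1 M Hepes, 0.5 M NaCl, pH 7.5, 8–12% Me2SO. Residual activity in withdrawn aliquots was measured with Z-Arg-SBzl (80–90 μM) and 4,4'-dithiodipyridine at 394 nm. kobs from ln v0/vt vs time; kobs/[I] typically averaged from duplicate or triplicate experiments.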

[4] = molecular target: Prothrombin (Bos taurus) (UniProt P00735); assay: (§3) The compound was measured for inhibitory activity against bovine thrombin
[5] = molecular target: Plasma kallikrein (Homo sapiens) (UniProt P03952); assay: The compound was measured for inhibitory activity against human plasma kallikrein; type: cell-free; how it was run: as §2
Chain of Plasma kallikrein (Homo sapiens) (P03952 20-390 limits assumed): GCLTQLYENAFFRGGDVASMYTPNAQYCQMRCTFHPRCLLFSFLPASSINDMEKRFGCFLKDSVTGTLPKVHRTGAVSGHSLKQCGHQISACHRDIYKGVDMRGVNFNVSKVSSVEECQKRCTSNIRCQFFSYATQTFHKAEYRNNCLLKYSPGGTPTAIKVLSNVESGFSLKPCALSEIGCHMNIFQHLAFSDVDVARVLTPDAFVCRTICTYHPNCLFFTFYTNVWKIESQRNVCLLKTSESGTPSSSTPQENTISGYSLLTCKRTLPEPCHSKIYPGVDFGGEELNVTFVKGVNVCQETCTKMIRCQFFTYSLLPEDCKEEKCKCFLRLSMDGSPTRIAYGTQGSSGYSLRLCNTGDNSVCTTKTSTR
Chain of Plasma kallikrein (Homo sapiens) (P03952 391-638 limits assumed): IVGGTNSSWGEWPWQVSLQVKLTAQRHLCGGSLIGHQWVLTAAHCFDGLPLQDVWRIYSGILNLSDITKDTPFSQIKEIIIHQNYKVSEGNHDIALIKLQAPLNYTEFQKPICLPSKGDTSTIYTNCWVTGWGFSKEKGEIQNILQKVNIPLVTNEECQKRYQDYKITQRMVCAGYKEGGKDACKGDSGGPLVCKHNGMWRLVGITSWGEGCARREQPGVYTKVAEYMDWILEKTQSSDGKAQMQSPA

[6] = molecular target: T3, Coagulation factor XII (Bos taurus) (UniProt P98140); assay: as §1; how it was run: as §2
T3 sequence (whole entry): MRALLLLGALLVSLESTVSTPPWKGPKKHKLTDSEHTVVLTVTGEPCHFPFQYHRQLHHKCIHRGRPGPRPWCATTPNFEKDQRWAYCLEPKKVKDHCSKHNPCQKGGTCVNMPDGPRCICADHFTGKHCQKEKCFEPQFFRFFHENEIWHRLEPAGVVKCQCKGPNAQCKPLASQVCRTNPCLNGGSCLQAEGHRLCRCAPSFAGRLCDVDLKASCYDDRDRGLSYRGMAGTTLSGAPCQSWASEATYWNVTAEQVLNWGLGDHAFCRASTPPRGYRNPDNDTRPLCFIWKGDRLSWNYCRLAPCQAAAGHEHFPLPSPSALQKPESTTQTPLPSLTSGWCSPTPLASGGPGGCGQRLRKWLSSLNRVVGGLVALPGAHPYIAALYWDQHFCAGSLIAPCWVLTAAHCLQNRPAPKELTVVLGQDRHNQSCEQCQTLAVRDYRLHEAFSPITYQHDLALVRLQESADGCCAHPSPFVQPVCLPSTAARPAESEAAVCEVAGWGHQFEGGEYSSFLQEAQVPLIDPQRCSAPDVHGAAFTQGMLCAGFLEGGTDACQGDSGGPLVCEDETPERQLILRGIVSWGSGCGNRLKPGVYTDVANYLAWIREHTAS

[7] = molecular target: Prothrombin (Homo sapiens) (UniProt P00734); assay: as §3
[8] = molecular target: T2, Serine protease 1 (Bos taurus); assay: The compound was measured for inhibitory activity against bovine trypsin; NI=No inhibition
How it was run: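 Irreversible inactivation by incubation: enzyme (0.03–2.3 µM) mixed with inhibitor (1.7–420 µM, added in Me2SO, 8–12% final) in 0.1 M Hepes, 0.01 M CaCl2, pH 7.5, at 25 °C. Aliquots were taken over time and residual activity read with Z-Phe-Gly-Arg-NA (100–120 µM) at 410 nm. kobs came from ln v0/vt vs time, and kobs/[I] from the average of duplicate or triplicate runs.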

[9] = molecular target: Prothrombin (Homo sapiens) (UniProt P00734); assay: The compound was measured for inhibitory activity against human thrombin; NI=No inhibition
How it was run: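 Human thrombin (0.03–2.3 µM) was incubated with inhibitor (1.7–420 µM, added in Me2SO, 8–12% final) in 0.1 M Hepes, 0.5 M NaCl, pH 7.5, at 25 °C. Timed aliquots were assayed for residual activity with Z-Arg-SBzl (80–90 µM) plus 4,4'-dithiodipyridine at 394 nm. Pseudo-first-order kobs came from ln v0/vt vs time, and kobs/[I] was typically averaged over duplicate or triplicate experiments.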

Row | SMILES | K obs / 1 [1] | K obs / 1 [2] | K obs / 1 [3] | K obs / 1 [4] | K obs / 1 [5] | other results
1 | CC(C)(C)OC(=O)N[C@@H](Cc1ccccc1)C(=O)N1CCC[C@H]1C(=O)NC(c1ccc(C(=N)N)cc1)P(=O)(Oc1ccccc1)Oc1ccccc1 (some centres undefined) | 52 M⁻¹ s⁻¹ | 2200 M⁻¹ s⁻¹ | 11000 M⁻¹ s⁻¹ | 12000 M⁻¹ s⁻¹ | 160 M⁻¹ s⁻¹ | –
2 | N=C(N)c1ccc(C[C@H](N)P(=O)(Oc2ccccc2)Oc2ccccc2)cc1 | – | 32 M⁻¹ s⁻¹ | 2.2 M⁻¹ s⁻¹ | – | – | –
3 | CC(=O)N[C@H](Cc1ccccc1)C(=O)N1CCC[C@H]1C(=O)N[C@@H](CCCN=C(N)N)P(=O)(Oc1ccccc1)Oc1ccccc1 | – | – | 1200 M⁻¹ s⁻¹ | – | – | –
4 | CC(C)(C)OC(=O)N[C@@H](Cc1ccccc1)C(=O)N1CCC[C@H]1C(=O)N[C@@H](Cc1ccc(C(=N)N)cc1)P(=O)(Oc1ccccc1)Oc1ccccc1 | – | 130 M⁻¹ s⁻¹ | 0.7 M⁻¹ s⁻¹ | – | – | –
5 | N=C(N)c1ccc(C(NC(=O)OCc2ccccc2)P(=O)(Oc2ccccc2)Oc2ccccc2)cc1 (centres undefined) | 20 M⁻¹ s⁻¹ | – | 80 M⁻¹ s⁻¹ | 170 M⁻¹ s⁻¹ | 18000 M⁻¹ s⁻¹ | –
6 | N=C(N)c1ccc(C(NC(=O)CNS(=O)(=O)c2ccc3ccccc3c2)P(=O)(Oc2ccccc2)Oc2ccccc2)cc1 (centres undefined) | – | 470 M⁻¹ s⁻¹ | – | – | 960 M⁻¹ s⁻¹ | K obs / 1 [6]: 25 M⁻¹ s⁻¹; K obs / 1 [7]: 170 M⁻¹ s⁻¹
7 | N=C(N)c1ccc(C(NC(=O)[C@@H]2CCCN2C(=O)[C@@H](N)Cc2ccccc2)P(=O)(Oc2ccccc2)Oc2ccccc2)cc1 (some centres undefined) | 2.8 M⁻¹ s⁻¹ | 110 M⁻¹ s⁻¹ | 700 M⁻¹ s⁻¹ | 730 M⁻¹ s⁻¹ | 250 M⁻¹ s⁻¹ | –
8 | CCOP(=O)(OCC)[C@H](Cc1ccc(C(=N)N)cc1)NC(=O)[C@@H]1CCCN1C(=O)OCc1ccccc1 | – | – | – | – | – | K obs / 1 [8]: inactive; K obs / 1 [9]: inactive
9 | N=C(N)c1ccc(C[C@H](NC(=O)[C@@H]2CCCN2C(=O)[C@@H](N)Cc2ccccc2)P(=O)(Oc2ccccc2)Oc2ccccc2)cc1 | – | 50 M⁻¹ s⁻¹ | 54 M⁻¹ s⁻¹ | – | – | –
10 | N=C(N)c1ccc(C(NC(=O)[C@@H]2CCCN2C(=O)OCc2ccccc2)P(=O)(Oc2ccccc2)Oc2ccccc2)cc1 (some centres undefined) | 2.6 M⁻¹ s⁻¹ | 100 M⁻¹ s⁻¹ | 20 M⁻¹ s⁻¹ | 70 M⁻¹ s⁻¹ | 60 M⁻¹ s⁻¹ | –
11 | N=C(N)c1ccc(C[C@H](NC(=O)OCc2ccccc2)P(=O)(Oc2ccccc2)Oc2ccccc2)cc1 | – | 24 M⁻¹ s⁻¹ | 0.2 M⁻¹ s⁻¹ | – | – | –
